# Compound activity from PubChem BioAssay.
# This is a sample that favours compounds with a hit; in the whole collection about 4.1% have one here.
# CHOP UPR activ: activators of apoptotic arm of unfolded protein response (CHOP) | activation, % at 10 µM | CHO-CHOP luciferase reporter, UPR activation, luminescence; percent of tunicamycin response over DMSO baseline | actives 0.34% (n = 330,000) | AID 449763;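 active = at 10 µM dose, activation of 40% or more, normalized to positive control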;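 also: 100% = tunicamycin at 10 µg/mL and 0% = DMSO alone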
#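 System: CHO CHOP reporter cells. Amount: 500 cells per well. Buffer or medium: F12 medium, 10% FBS. Compound dosing: one dose, 10 µM in 0.5% DMSO. Incubation: 6 h compound exposure at 37 °C after overnight seeding. Technique: Steady-Glo luciferase luminescence. Benchmarks: tunicamycin and DMSO controls.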
# Apaf1 inhib: blocks human Apaf-1 apoptosome activity | reconstituted apoptosome caspase-3 activity, DEVD-Rh110 fluorescence | O14727 | inhibition, % at 20 µM | AID 489030 | actives 0.71% (n = 330,000); active = inhibition of at least 40% at 20 µM;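 also: plate controls were DMSO wells for no effect and DEVD-CHO caspase inhibitor wells for full effect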
#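 Material: cell-free apoptosome with Apaf-1, procaspase-3 and caspase-9; Buffer or medium: Hepes pH 7.5 with detergent and BSA; Reagent: cytochrome c trigger plus (Z-DEVD)2-Rh110 caspase-3 substrate; Times: compound with Apaf-1, dATP, procaspase-3 30 min, then 50 min reaction, room temperature; Technique: Rh110 fluorescence intensity.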
# Mdm2 MdmX PPI: inhibitors of human Mdm2/MdmX interaction | O15151+Q00987 | SaOS-2 split-luciferase Mdm2/MdmX complementation, luminescence | actives 3% (n = 330,000) | AID 485346 | inhibition, % at 8 µM;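 active = inhibition of at least 50% at 8 µM in the primary screen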
# XBP1 UPR activ: adaptive UPR (XBP1) activation | AID 463104 | CHO-XBP1 luciferase reporter, IRE1-XBP1 UPR activation, luminescence; percent of tunicamycin response, DMSO as zero | actives 0.33% (n = 330,000) | activation, % at 20 µM;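 active = versus positive control, 20 µM dose yields 30% or more activation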;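 also: 100% = tunicamycin at 10 µg/mL and 0% = DMSO only wells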
#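 assay system = CHO-XBP1 luciferase reporter cells | amount = 1000 cells/well | buffer or medium = F12 plus 10% FBS | compound dosing = single point, 20 µM final compound, 1% DMSO | incubation = 16-18 h cell attachment at 37 °C, then 6 h compound exposure | detection = Steady-Glo luminescence read | controls = tunicamycin 10 µg/mL and vehicle-only wells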
# UBC13 polyUb: inhibitors of human UBC13 polyubiquitin chain formation; P61088; TR-FRET; inhibition, % at 20 µM; actives 0.47% (n = 330,000); in the data active = inhibition above about 45%, passing the limit was not always enough; inconclusive = no clear call, values can overlap the other calls
# Mdm2-MdmX conf: confirmation of human Mdm2/MdmX interaction inhibitors; shares compounds with Mdm2 MdmX PPI; Mdm2-MdmX binding, luminescent assay; inhibition, % at 8 µM; actives 55% (n = 10,000); AID 489028; in the data active = inhibition above about 40%
# FLuc counter: counter-screen for Mdm2/MdmX inhibitors: full-length luciferase; actives 77% (n = 6,200); AID 504607; SaOS-2 full-length luciferase counterscreen, luminescence; shares compounds with Mdm2 MdmX PPI; inhibition, % at 8 µM;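 active = mean inhibition at 8 µM reaching about 37%, which flags the compound as non-specific, limit read from the data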;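 also: p53-null SaOS-2 cells with luciferase driven by a doxycycline-inducible promoter; compound on cells about two nights before reading with doxycycline added after day one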
# Numbers without * were called inactive; ? = inconclusive; nt = no result given.
SMILES,CHOP UPR activ,Apaf1 inhib,Mdm2 MdmX PPI,XBP1 UPR activ,UBC13 polyUb,Mdm2-MdmX conf,FLuc counter
O=C(O)CCCNc1c(C(=O)Nc2ccc(Cl)cc2)cc([N+](=O)[O-])cc1[N+](=O)[O-],1,10,-10,-4,-28,nt,nt
CCc1nn(CCCC(=O)N2CCc3ccccc3C2)c(=O)c2cc3occc3n12,-1,2,-6,-1,-5,nt,nt
C/C(=N\NC(=O)c1cccc(N/N=C(\C)c2ccncc2)c1)c1ccncc1,-1,-1,20,-2,-4,nt,nt
CCCn1nc(C(=O)Nc2cccc(S(=O)(=O)N(C)c3ccccc3)c2)c2ccccc2c1=O,4,15,53*,-4,15,13,nt
COC(=O)[C@]1(Cc2ccccc2)N[C@H](c2ccc(-c3ccc(Cl)c(Cl)c3)cc2)[C@@H]2C(=O)N(C)C(=O)[C@@H]21,2,19,56*,-1,-22,51*,82*
C/C(=N\NC(=O)c1cc(C)nc2ccccc12)c1cccc(Cl)c1,1,7,15,-5,-2,nt,nt
COc1cc(CNCCc2ccccc2)cc(Cl)c1OCc1ccccc1,1,-3,78*,9,42,38,nt
S=c1[nH]nc(-c2ccccc2)n1/N=C/c1ccc(-c2ccccc2Cl)o1,1,23,90*,3,-15,90*,54*
O=C(CSc1nc(-c2ccc(F)cc2)cc(C(F)(F)F)n1)Nc1ccc2c(c1)OCO2,1,-8,61*,0,-7,37,75*
Cc1ccc(C(=O)N(C)CCOc2ccccc2)cc1S(=O)(=O)N1CCCCC1,-2,18,15,-1,-10,nt,nt
Cc1nc(C(=O)N/N=C/c2[nH]ncc2Br)cs1,2,-5,9,1,1,nt,nt
CCCCn1cnc2cc(C)c(C)cc21,0,5,6,1,12,nt,nt
Brc1ccc2ncnc(Nc3cccc4ccccc34)c2c1,2,8,61*,0,-3,41*,53*
Cc1ccc(-n2c(-c3ccccc3)cc(/C=N/NC(=O)CC#N)c2-c2ccccc2)cc1,7,17,55*,3,-6,20,nt
CCOc1ccccc1NC(=O)NCc1ccco1,-1,-22,-2,1,9,nt,nt
CCCOc1ccc2ccccc2c1/C=N/n1c(C)nnc1-n1nc(C)cc1C,-1,10,52*,-4,-3,54*,54*
COc1ccc(O)c(C(=O)c2cnc3c(c2)CN(C)C(=O)N3)c1,0,13,63*,0,-12,41*,63*
CN(C)c1ccc(C(=O)OCC(=O)Nc2ccc(S(N)(=O)=O)cc2)cc1,5,3,53*,4,0,-12,nt
Cc1nnc(NC(=O)c2cc(-c3ccco3)nc3ccccc23)s1,-1,13,31,3,10,nt,nt
COc1ccc(CCn2c(C)cc(C(=O)CSc3nnnn3-c3ccccc3)c2C)cc1OC,-2,9,59*,-4,-1,7,nt
Cc1ccc(NC(=S)NNc2ncc(C(F)(F)F)cc2Cl)cc1,1,-5,15,-3,-7,nt,nt
CCOC(=O)CN(Cc1ccccc1)C(=O)OC(C)(C)C,-1,7,-16,1,-6,nt,nt
O=C(COC(=O)C1CC1)Nc1ccc2c(c1)OCO2,1,-33,20,-2,8,nt,nt
CCOc1ccccc1NC(=S)N1CCN(c2cccc(OC)c2)CC1,2,8,6,-3,6,nt,nt
COc1cccc(CN(Cc2ccco2)S(=O)(=O)c2ccc(S(=O)(=O)NCc3ccccc3)cc2)c1OC,2,5,44,0,2,nt,nt
SMILES,CHOP UPR activ,Apaf1 inhib,Mdm2 MdmX PPI,XBP1 UPR activ,UBC13 polyUb,Mdm2-MdmX conf,FLuc counter
COc1cccc(C(=O)Nc2ccc3c(cc2=O)[C@@H](NC(C)=O)CCc2cc(OC)c(OC)c(OC)c2-3)c1,2,23,71*,15,-1,66*,99*
CN(NC(=O)c1ccc(Cl)cc1)c1nc(-c2ccccc2)nnc1C(F)(F)F,-2,13,21,-4,-5,nt,nt
Cc1ccc(-c2cc(C(F)F)n3ncc(C(=O)Nc4ccc(S(=O)(=O)Nc5ccccc5C)cc4)c3n2)cc1,0,7,54*,-1,-20,23,nt
COc1ccc(S(=O)(=O)c2snnc2C)cc1,0,9,18,-3,1,nt,nt
COC(=O)C1=C(C)NC2=C(C(=O)c3ccccc32)C1c1cccc(OC)c1 (configuration not stated),2,10,24,1,-34,nt,nt
CC(C)OCCCNC(=O)c1c(N)n(/N=C/c2ccccn2)c2nc3ccccc3nc12,5,21,64*,20,26,52*,63*
CNS(=O)(=O)c1cccc(C(=O)OCC(=O)Nc2ccc(Cl)cn2)c1,1,-5,-29,3,-10,nt,nt
Nc1ccccc1SCCS(=O)(=O)c1ccc(Cl)cc1,-2,6,12,-2,-6,nt,nt
O=[N+]([O-])c1ccc(-[n+]2nc(-c3ccccc3)nn2-c2ccccc2)cc1,-2,8,25,-6,-5,nt,nt
CC(C)Cn1c(N)c(C(=O)COC(=O)c2cc(C(F)(F)F)nc3c(C(F)(F)F)cccc23)c(=O)n(C)c1=O,14,-10,88*,14,28,5,nt
OC(CN1CCN(c2cccc(C(F)(F)F)c2)CC1)c1c[nH]c2ccccc12 (configuration not stated),-1,16,50,-6,22,46*,64*
COc1ccc(N(CC(=O)N2CCc3ccccc32)S(=O)(=O)c2c(C)nn(C)c2C)cc1,-2,8,-8,-2,4,nt,nt
Nc1nsc2ccccc12,14,-9,61*,-1,-20,26,nt
CCn1nc(C)c(CN2CCC(C(=O)Nc3cccc(-c4cccc(Cl)c4)c3)CC2)c1C,-1,20,80*,-1,29,40*,62*
COC(=O)c1cc(NC(=O)Nc2cccc(Cl)c2)ccc1Cl,9,13,88*,5,-2,43*,96*
